Source: ChEMBL document CHEMBL4014311, “Discovery of a Hepatitis C Virus NS5B Replicase Palm Site Allosteric Inhibitor (BMS-929075) Advanced to Phase 1 Clinical Studies” (J Med Chem, 2017)
pEC50, pIC50: −log10 of the molar value. Values belong to the compound of their own block, whether it stands above or below them.

What was measured:
[1] = tested on: Hepatitis C virus; assay: Antiviral activity against HCV genotype 1b infected in human HuH7 cells after 3 days by luciferase reporter assay; type: functional, cell-based, Hepacivirus hominis; conditions: Hepatitis C virus, genotype 1b, Huh-7, 72 h; read-out: EC50
[2] = Ratio of IC50 for HCV genotype 1b […] replicase to EC50 for HCV genotype 1b infected in human HuH7 cells; design: species or system Hepatitis C virus subtype 1b
[3] = Inhibition of HCV genotype 1b NS5B replicase expressed in Escherichia coli BL21(DE3) using polyA/biotinylated oligo(dT12) as template/primer in presence of [3H]UTP after 60 mins by SPA assay; design: species or system Hepatitis C virus subtype 1b
[4] = Drug uptake in Sprague-Dawley rat plasma at 6 mg/kg, po via gavage after 6 hrs by LC-MS/MS analysis; type: ADME, organism-based
In short: (§1)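 Fasted rats were dosed orally in 90:10 PEG-400/ethanol; 6 h livers came from satellite animals. In the screening variant, n = 2 and plasma was taken to 6 h with livers at the terminal point. Livers were rinsed, blotted, weighed and homogenized in 2 volumes of 80% acetonitrile in HBSS per gram, then centrifuged. Supernatant and plasma were analysed by LC/MS/MS.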

[5] = Membrane permeability at pH 7.4 by PAMPA; type: physicochemical; conditions: read-out: permeability
[6] = tested on: Hepatitis C virus; assay: Antiviral activity against HCV genotype 1a infected in human HuH7 cells after 3 days by luciferase reporter assay; type: functional, cell-based, Hepacivirus hominis, subtype 1a; conditions: Hepatitis C virus, subtype 1a, Huh-7, 72 h; read-out: EC50
[7] = Inhibition of HCV genotype 1b NS5B replicase C316N mutant infected in human HuH7 cells assessed as reduction of viral replication after 3 days by luciferase reporter assay; type: cell-based, Hepatitis C virus subtype 1b; conditions: Hepatitis C virus, Huh-7, 72 h
[8] = Drug uptake in Sprague-Dawley rat liver at 6 mg/kg, po via gavage after 6 hrs by LC-MS/MS analysis; type: ADME, organism-based; conditions: read-out: Drug uptake; in short: as §1
[9] = Clearance in Sprague-Dawley rat at 6 mg/kg, po via gavage by LC-MS/MS analysis; type: ADME, organism-based; conditions: in vivo
[10] = molecular target: T1, Cytochrome P450 2C8 (Homo sapiens, UniProt P10632); assay: Inhibition of microsomal CYP2C8 (unknown origin); type: ADME
T1 sequence (P10632 whole entry): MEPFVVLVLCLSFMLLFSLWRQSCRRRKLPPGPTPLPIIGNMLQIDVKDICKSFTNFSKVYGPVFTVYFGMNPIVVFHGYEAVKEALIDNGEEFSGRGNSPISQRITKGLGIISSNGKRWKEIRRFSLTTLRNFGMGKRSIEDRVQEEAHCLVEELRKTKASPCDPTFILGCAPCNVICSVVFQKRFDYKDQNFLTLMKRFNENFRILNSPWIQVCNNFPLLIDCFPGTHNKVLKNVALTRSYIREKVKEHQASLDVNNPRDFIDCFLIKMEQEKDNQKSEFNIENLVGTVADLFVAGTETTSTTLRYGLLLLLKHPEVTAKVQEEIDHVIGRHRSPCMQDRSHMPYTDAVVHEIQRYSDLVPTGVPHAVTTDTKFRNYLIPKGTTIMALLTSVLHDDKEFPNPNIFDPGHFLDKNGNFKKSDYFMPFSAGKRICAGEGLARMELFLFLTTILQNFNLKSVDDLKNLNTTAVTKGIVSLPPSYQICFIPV

[11] = Half life in monkey liver microsomes; type: ADME, Macaca mulatta, microsome; conditions: rhesus monkey
[12] = Lipophilicity, log D of the compound at pH 6.5 by shake flask method; type: physicochemical; conditions: buffer
[13] = molecular target: Cytochrome P450 3A4 (Homo sapiens, UniProt P08684); assay: Inhibition of microsomal CYP3A4 (unknown origin); type: ADME
[14] = Metabolic stability in human liver microsomes assessed as parent compound remaining after 10 mins; type: ADME, microsome; conditions: read-out: Stability
[15] = Half life in dog liver microsomes; type: ADME, Canis lupus familiaris, microsome
[16] = Half life in rat liver microsomes; type: ADME, microsome
[17] = Metabolic stability in rat liver microsomes assessed as parent compound remaining after 10 mins; type: ADME, microsome; conditions: read-out: Stability
[18] = molecular target: T2, Nuclear receptor subfamily 1 group I member 2 (Homo sapiens, UniProt O75469); assay: Transactivation of PXR (unknown origin); type: ADME
T2 sequence (O75469 whole entry): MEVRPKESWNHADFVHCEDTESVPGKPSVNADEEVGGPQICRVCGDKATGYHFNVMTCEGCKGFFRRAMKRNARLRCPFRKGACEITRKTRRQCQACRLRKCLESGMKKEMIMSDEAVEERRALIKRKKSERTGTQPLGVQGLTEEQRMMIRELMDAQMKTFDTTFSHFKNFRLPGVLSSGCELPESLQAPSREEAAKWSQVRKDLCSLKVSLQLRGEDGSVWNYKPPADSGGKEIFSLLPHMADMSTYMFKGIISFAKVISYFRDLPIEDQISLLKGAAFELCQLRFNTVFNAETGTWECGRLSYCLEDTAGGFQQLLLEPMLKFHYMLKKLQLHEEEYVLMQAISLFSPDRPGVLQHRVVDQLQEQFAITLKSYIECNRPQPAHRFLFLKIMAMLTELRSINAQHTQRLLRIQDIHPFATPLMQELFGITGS

[19] = Half life in human liver microsomes; type: ADME, microsome
[20] = tested on: Hepatitis C virus; assay: Ratio of EC50 for HCV genotype 1b infected in human HuH7 cells in presence of 40% human serum to EC50 for HCV genotype-1b infected in human HuH7 cells; type: functional, Hepacivirus hominis
[21] = Ratio of drug uptake in Sprague-Dawley rat liver to plasma at 6 mg/kg, po administered via gavage after 24 hrs by LC/MS/MS analysis; type: ADME, organism-based
In short: (§2)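 Rats fasted overnight, then dosed by gavage at 6 mg/kg in 90:10 PEG-400/ethanol (v/v). Plasma sampled serially from cannula into EDTA tubes predose and at 15, 30, 45, 60 min and 2, 4, 6, 8, 24 h; n = 3. Livers removed at 6 h (satellite animals) and 24 h, homogenized in 80% acetonitrile/HBSS, assayed by LC/MS/MS. Tmax taken directly from observed data.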

[22] = molecular target: Voltage-gated inwardly rectifying potassium channel KCNH2 (Homo sapiens, UniProt Q12809); assay: Inhibition of human ERG by thallium flux assay
[23] = Tmax in Sprague-Dawley rat at 6 mg/kg, po administered via gavage by LC/MS/MS analysis; type: ADME, organism-based; conditions: in vivo; in short: as §2
[24] = tested on: Hepatitis C virus; assay: Ratio of EC50 for HCV genotype 1a infected in human HuH7 cells in presence of 40% human serum to EC50 for HCV genotype 1a infected in human HuH7 cells; type: functional, Hepacivirus hominis, subtype 1a
[25] = Drug uptake in Sprague-Dawley rat liver at 6 mg/kg, po administered via gavage after 24 hrs by LC/MS/MS analysis; type: ADME, organism-based; conditions: read-out: Drug uptake; in short: as §1
[26] = Cmax in Sprague-Dawley rat at 6 mg/kg, po administered via gavage by LC/MS/MS analysis; type: ADME, organism-based; design: dose 6 mg/kg, route oral; conditions: in vivo
In short: (§3)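 Rats were fasted overnight with free access to water, then dosed by gastric gavage with an […] solution in 90:10 PEG-400/ethanol (v/v), n = 3 per group. EDTA plasma was sampled predose and at 15, 30, 45, 60 min and 2, 4, 6, 8, 24 h, then assayed by LC/MS/MS. Parameters come from noncompartmental analysis: Cmax observed directly, AUC by linear/log trapezoidal summation, F as dose-normalized PO/IV AUC ratio.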

[27] = tested on: Rattus norvegicus; assay: Half life in Sprague-Dawley rat at 2 mg/kg,iv by LC/MS/MS analysis; type: ADME, organism-based; conditions: in vivo
In short: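 A 10 min constant-rate jugular vein infusion was given in 90:10 PEG-400/ethanol (v/v), n = 3 rats. Plasma was sampled predose and at 10, 15, 30, 45, 60 min and 2, 4, 6, 8, 24 h, then assayed by LC/MS/MS. Clearance and apparent terminal t1/2 were estimated by noncompartmental analysis.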

[28] = Oral bioavailability in Sprague-Dawley rat at 6 mg/kg by LC/MS/MS analysis; type: ADME, organism-based; conditions: in vivo; in short: as §3
[29] = Cytotoxicity against human HuH7 cells after 3 days by CellTiter-Blue assay; type: cell-based, Huh-7
[30] = molecular target: hERG (Homo sapiens, UniProt Q12809); assay: Inhibition of human ERG at 10 uM by patch clamp assay
[31] = tested on: Rattus norvegicus; assay: Volume of distribution at steady state in Sprague-Dawley rat at 2 mg/kg, iv by LC/MS/MS analysis; type: ADME, organism-based; conditions: in vivo
In short: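 Rats received a 2 mg/kg IV dose in 90:10 PEG-400/ethanol as a 10 min constant-rate jugular infusion. Blood collected predose and at 10, 15, 30, 45, 60 min and 2, 4, 6, 8, 24 h; n = 3. Plasma analyzed by LC/MS/MS. Vss derived by noncompartmental analysis of IV data.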

[32] = AUC in Sprague-Dawley rat at 6 mg/kg, po administered via gavage by LC/MS/MS analysis; type: ADME, organism-based; conditions: in vivo; in short: as §3

Cytochrome P450 3A4, sequence (P08684 whole entry): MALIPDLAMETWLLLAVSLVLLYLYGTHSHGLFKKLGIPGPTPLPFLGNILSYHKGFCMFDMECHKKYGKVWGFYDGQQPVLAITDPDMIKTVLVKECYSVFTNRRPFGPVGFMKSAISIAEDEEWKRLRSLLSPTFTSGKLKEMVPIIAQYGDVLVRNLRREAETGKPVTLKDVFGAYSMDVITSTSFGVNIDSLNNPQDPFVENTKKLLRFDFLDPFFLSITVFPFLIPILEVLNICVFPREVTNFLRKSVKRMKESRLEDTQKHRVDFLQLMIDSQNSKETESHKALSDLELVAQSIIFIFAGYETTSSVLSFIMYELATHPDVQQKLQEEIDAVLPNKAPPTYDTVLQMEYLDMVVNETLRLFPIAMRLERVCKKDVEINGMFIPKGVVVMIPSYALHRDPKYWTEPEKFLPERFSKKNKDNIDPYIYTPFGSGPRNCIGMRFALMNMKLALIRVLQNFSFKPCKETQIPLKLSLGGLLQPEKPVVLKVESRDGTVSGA
Voltage-gated inwardly rectifying potassium channel KCNH2, sequence (Q12809 whole entry): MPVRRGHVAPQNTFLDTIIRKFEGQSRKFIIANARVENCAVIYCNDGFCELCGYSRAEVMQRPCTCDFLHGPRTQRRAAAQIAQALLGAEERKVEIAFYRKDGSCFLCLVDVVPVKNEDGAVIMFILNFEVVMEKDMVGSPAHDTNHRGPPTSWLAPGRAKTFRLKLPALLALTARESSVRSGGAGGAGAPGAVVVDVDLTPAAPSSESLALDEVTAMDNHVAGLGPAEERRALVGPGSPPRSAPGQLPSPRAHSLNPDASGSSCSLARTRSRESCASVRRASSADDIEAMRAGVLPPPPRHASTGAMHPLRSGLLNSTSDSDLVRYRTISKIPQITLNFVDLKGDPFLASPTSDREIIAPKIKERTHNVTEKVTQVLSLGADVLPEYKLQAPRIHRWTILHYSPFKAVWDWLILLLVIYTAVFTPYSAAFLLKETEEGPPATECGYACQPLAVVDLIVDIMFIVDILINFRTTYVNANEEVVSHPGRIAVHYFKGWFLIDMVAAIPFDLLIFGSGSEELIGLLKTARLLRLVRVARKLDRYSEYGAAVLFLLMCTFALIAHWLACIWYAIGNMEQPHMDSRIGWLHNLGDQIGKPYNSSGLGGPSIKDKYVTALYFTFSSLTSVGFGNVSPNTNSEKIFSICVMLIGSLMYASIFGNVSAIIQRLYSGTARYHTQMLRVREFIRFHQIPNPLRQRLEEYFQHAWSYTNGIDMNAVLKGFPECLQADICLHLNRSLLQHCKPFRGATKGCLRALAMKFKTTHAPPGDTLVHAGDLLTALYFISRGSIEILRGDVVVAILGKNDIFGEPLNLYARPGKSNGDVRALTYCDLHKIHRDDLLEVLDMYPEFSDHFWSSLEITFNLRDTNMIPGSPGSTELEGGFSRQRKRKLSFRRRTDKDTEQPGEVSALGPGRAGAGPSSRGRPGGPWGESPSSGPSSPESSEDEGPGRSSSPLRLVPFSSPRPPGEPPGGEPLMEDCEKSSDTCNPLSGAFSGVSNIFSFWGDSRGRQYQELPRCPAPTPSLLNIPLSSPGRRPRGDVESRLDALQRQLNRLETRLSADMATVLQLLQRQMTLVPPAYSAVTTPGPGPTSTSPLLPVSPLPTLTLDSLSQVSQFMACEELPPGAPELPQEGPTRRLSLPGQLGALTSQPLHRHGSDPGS
hERG, sequence (Q12809 whole entry): as above

pEC50 [1]: 6.23
pIC50 [3]: 5.66
SMILES: CNC(=O)c1cccc(-c2ccc3oc(-c4ccc(F)cc4)c(C(=O)NC)c3c2)c1
Ratio IC50/EC50 [2]: 2

SMILES: CNC(=O)c1c(-c2ccc(F)cc2)oc2ccc(-c3cc(C(=O)NC4(c5ccccn5)CC4)ccc3C)cc12
concentration at 6 h [4]: 1.64 µM
Papp [5]: 99.9 ×10⁻⁶ cm/s
pEC50 [6]: 8.55
pEC50 [7]: 7.26
pEC50 [1]: 8.72
concentration at 6 h [8]: 15.7 µM
CL/F [9]: 14 mL/min/kg
pIC50 [10]: 6.00
half-life [11]: 0.333 h
logD [12]: 5.42
pIC50 [13]: 5.39
remaining at 10 min [14]: 89%
half-life [15]: 0.233 h
half-life [16]: 1.02 h
remaining at 10 min [17]: 82%
pEC50 [18]: 5.80
half-life [19]: 1.8 h

SMILES: CNC(=O)c1c(-c2ccc(F)cc2)oc2ccc(-c3cc(C(=O)NC4(c5ncccn5)CC4)ccc3C)cc12
Ratio EC50 [20]: 4
Kp at 24 h [21]: 2.4
pIC50 [22]: 5.32
Papp [5]: 76.9 ×10⁻⁶ cm/s
pEC50 [6]: 8.64
pEC50 [7]: 7.29
pEC50 [1]: 9.00
concentration at 6 h [8]: 8.7 µM
pIC50 [10]: 5.41
Tmax [23]: 4.7 h
half-life [11]: 0.85 h
logD [12]: 4.76
pIC50 [13]: 4.94
Ratio EC50 [24]: 4
half-life [15]: 0.767 h
concentration at 24 h [25]: 0.614 µM
Cmax [26]: 6.7 µM
t1/2 [27]: 5.3 h
bioavailability [28]: > 100%
CC50 at 72 h [29]: 20000 nM
inhibition at 10 µM [30]: 96%
half-life [16]: 1.43 h
Vdss [31]: 6.1 L/kg
pEC50 [18]: < 4.30
AUC [32]: 48.7 µM·h
half-life [19]: > 2 h
